Data: publication PMC7731903 (Clinical cancer research : an official journal of the …, 2018)
Entries after “also recorded” stand apart in the source; their conditions may differ.

Key:
Type in all cases: in vivo, human
[1] = Alisertib plasma PK in patients; details: for AUC / Cmax / Tmax: human, plasma, oral; for AUC: Geometric mean AUCτ (CV); for Cmax: Geometric mean Cmax (CV)
Procedure, shortened: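 Patients with relapsed/refractory aggressive B-cell NHL took oral test compound twice daily on days 1–7 of 21-day cycles, at 30 to 50 mg b.i.d. Cohorts received it with rituximab 375 mg/m2 i.v. on day 1, with or without vincristine 1.4 mg/m2 (max 2 mg) i.v. on days 1 and 8. Blood was drawn at prespecified times after the morning dose on cycle 1 days 1 and 7. Cmax, tmax and AUCτ were derived by noncompartmental analysis.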

[2] = system: relapsed/refractory aggressive B-cell lymphoma; experiment: Antitumor activity, investigator-assessed response
non-GCB DLBCL = experiment: Best response by cell of origin; details: non-GCB-derived disease, 20 patients (MR + MRV)
GCB DLBCL = experiment: Best response by cell of origin; details: MR + MRV; P = 0.058 vs non-GCB, two-sided Fisher exact test
[3] = Vincristine plasma PK in presence; details: for AUC / AUC(0-inf) / clearance / Cmax / half-life: human, plasma, intravenous; for AUC: Geometric mean AUCτ (CV); for AUC(0-inf): Geometric mean AUC∞ (CV); for clearance: Geometric mean CL (CV); for Cmax: Geometric mean Cmax (CV); for half-life: Mean t1/2z (st. dev)
[4] = 30 mg, MRV, alisertib 30 mg b.i.d., C1D1, n=4
[5] = 30 mg, MRV, alisertib 30 mg b.i.d., C1D7, n=4
[6] = 40 mg, MRV, alisertib 40 mg b.i.d., C1D7, n=20
[7] = 50 mg, MR, alisertib 50 mg b.i.d., C1D7, n=12
[8] = 50 mg, MRV, alisertib 50 mg b.i.d., C1D1, n=3
[9] = 50 mg, MRV, alisertib 50 mg b.i.d., C1D7, n=2
[10] = 30 mg, alisertib 30 mg b.i.d. cohort, C1D1 (alisertib present), n=4
[11] = 30 mg, alisertib 30 mg b.i.d. cohort, C2D1 (alisertib absent), n=3
[12] = 30 mg, alisertib 30 mg b.i.d. cohort, C2D1 (alisertib absent), n=4
[13] = 40 mg, alisertib 40 mg b.i.d. cohort, C2D1 (alisertib absent), n=17
[14] = 40 mg, alisertib 40 mg b.i.d. cohort, C1D1 (alisertib present), n=22
[15] = 40 mg, alisertib 40 mg b.i.d. cohort, C2D1 (alisertib absent), n=16
[16] = 40 mg, alisertib 40 mg b.i.d. cohort, C1D1 (alisertib present), n=25
[17] = 50 mg, alisertib 50 mg b.i.d. cohort, C1D1 (alisertib present), n=3
[18] = 50 mg, alisertib 50 mg b.i.d. cohort, C2D1 (alisertib absent), n=2

Work on `COc1cc(Nc2ncc3c(n2)-c2ccc(Cl)cc2C(c2c(F)cccc2OC)=NC3)ccc1C(=O)O` [alisertib] yielded an AUC [1, 4] of 5.22 µM·h, an AUC [1, 5] of 11.8 µM·h and a Cmax [1, 4] of 841 nM. It also gave a Cmax [1, 5] of 1660 nM, a Tmax ([1]; 30 mg, Median Tmax (range), MRV, alisertib 30 mg b.i.d., C1D1, n=4) of 3.5 h and a Tmax ([1]; 30 mg, Median Tmax (range), MRV, alisertib 30 mg b.i.d., C1D7, n=4) of 3.1 h. For the same compound, the AUC ([1]; 40 mg, MRV, alisertib 40 mg b.i.d., C1D1, n=22) was 7.44 µM·h, the AUC [1, 6] was 14.9 µM·h and the Cmax ([1]; 40 mg, MRV, alisertib 40 mg b.i.d., C1D1, n=25) was 1090 nM. It also gave a Cmax [1, 6] of 1950 nM, a Tmax ([1]; 40 mg, Median Tmax (range), MRV, alisertib 40 mg b.i.d., C1D1, n=25) of 3 h and a Tmax ([1]; 40 mg, Median Tmax (range), MRV, alisertib 40 mg b.i.d., C1D7, n=20) of 3.1 h. For the same compound, the AUC ([1]; 50 mg, MR, alisertib 50 mg b.i.d., C1D1, n=12) was 8.61 µM·h, the AUC [1, 7] was 18.7 µM·h and the AUC [1, 8] was 11.2 µM·h. The AUC [1, 9] was 31.8 µM·h, the Cmax ([1]; 50 mg, MR, alisertib 50 mg b.i.d., C1D1, n=13) was 1400 nM and the Cmax [1, 7] was 2590 nM. For the same compound, the Cmax [1, 8] was 1670 nM, the Cmax [1, 9] was 3500 nM and the Tmax ([1]; 50 mg, Median Tmax (range), MR, alisertib 50 mg b.i.d., C1D1, n=13) was 3 h. For the same compound, the Tmax ([1]; 50 mg, Median Tmax (range), MR, alisertib 50 mg b.i.d., C1D7, n=12) was 2 h, the Tmax ([1]; 50 mg, Median Tmax (range), MRV, alisertib 50 mg b.i.d., C1D1, n=3) was 6.1 h and the Tmax ([1]; 50 mg, Median Tmax (range), MRV, alisertib 50 mg b.i.d., C1D7, n=2) was 2.5 h. For the same compound, the Tmax ([1]; tmax after dose, with both MR and MRV) was about 3 h, the “Increase of alisertib exposures with dose” value ([1]; over the range of 30 to 50 mg b.i.d.) was “approximately dose-proportional” and the “ORR (CR + PR)” value ([2]; 37 response-evaluable patients (MR + MRV), n = 14) was 38%. For the same compound, the CR ([2]; Total MR + MRV, N=37) was 7 (19) n (%), the “ORR (CR + PR)” value ([2]; Total MR + MRV, N=37) was 14 (38) n (%) and the PD ([2]; Total MR + MRV, N=37) was 11 (30) n (%). The PR ([2]; Total MR + MRV, N=37) was 7 (19) n (%), the “Complete responses (CR)” value ([2]; all patients (MR + MRV)) was “Seven” and the “Median PFS” value ([2]; all patients (MR + MRV)) was 5.1 months. The “Partial responses (PRs)” value ([2]; all patients (MR + MRV)) was 7 patients, the “Median DOR” value ([2]; patients with a best response of CR, range 9.0–35.7) was 14.3 months and the “Median PFS” value ([2]; patients with a best response of CR, range 10.1–36.9) was 16.4 months. The “Median DOR” value ([2]; responding patients (MR + MRV)) was 10.2 months, the “Patients achieving first response by the end of cycle 2” value ([2]; responding patients (MR + MRV)) was 57% and the “PR as best response” value (non-GCB DLBCL; 3 patients) was 15%. The “CR as best response” value (non-GCB DLBCL; 6 patients) was 30% and the “Objective response in GCB-derived disease” value (GCB DLBCL) was “None of the 7 response-evaluable patients; also recorded: no patients with GCB-derived disease (9/29) achieved an objective response”.
With `CC[C@]1(O)C[C@H]2CN(CCc3c([nH]c4ccccc34)[C@@](C(=O)OC)(c3cc4c(cc3OC)N(C=O)[C@H]3[C@@](O)(C(=O)OC)[C@H](OC(C)=O)[C@]5(CC)C=CCN6CC[C@]43[C@@H]65)C2)C1` [vincristine] the “Geometric mean ratio of vincristine AUC∞, presence vs absence of alisertib” value ([3]; MRV RP2D (alisertib 40 mg b.i.d.), 90% CI 82–115, n = 22) was 97%, the AUC [3, 10] was 69.2 ng·h/mL and the AUC ([3]; 30 mg, alisertib 30 mg b.i.d. cohort, C2D1 (alisertib absent), n=2) was 60.8 ng·h/mL. It also gave an AUC(0-inf) [3, 10] of 77 ng·h/mL, an AUC(0-inf) [3, 11] of 69 ng·h/mL and a clearance [3, 10] of 432 mL/min. It also gave a clearance [3, 12] of 483 mL/min, a Cmax [3, 12] of 98.2 ng/mL and a half-life [3, 10] of 20.2 h. It also gave a half-life [3, 11] of 19.9 h, an AUC ([3]; 40 mg, alisertib 40 mg b.i.d. cohort, C1D1 (alisertib present), n=24) of 60.1 ng·h/mL and an AUC [3, 13] of 67.8 ng·h/mL. It also gave an AUC(0-inf) [3, 14] of 78 ng·h/mL, an AUC(0-inf) [3, 15] of 77 ng·h/mL and a clearance [3, 16] of 427 mL/min. It also gave a clearance [3, 13] of 432 mL/min, a Cmax [3, 16] of 82.9 ng/mL and a Cmax [3, 13] of 87.3 ng/mL. For the same compound, the half-life [3, 14] was 20 h, the half-life [3, 15] was 20.2 h and the AUC [3, 17] was 98 ng·h/mL. It also gave an AUC [3, 18] of 68.4 ng·h/mL, an AUC(0-inf) [3, 17] of 111 ng·h/mL and a clearance [3, 17] of 300 mL/min. It also gave a Cmax [3, 17] of 149 ng/mL, a Cmax [3, 18] of 120 ng/mL and a half-life [3, 17] of 25.6 h. For the same compound, the Cmax ([3]; vincristine 1.4 mg/m^2 + rituximab, alisertib 30 mg b.i.d. cohort, C1D1 (alisertib present), n=4) was 120 ng/mL.
